Screening data from PubChem.
Compounds with a hit are over-represented: about 1.3% of the library has one in this group of screens.
EBV gp42 block: blocks Epstein-Barr virus glycoprotein 42 binding; Fluorescence polarization binding assay, mP read-out; AID 1085; inhibition, % (tested at 21.74 µM); hit rate 0.42% among 220,000; Q1HVG2; in the data active = inhibition above about 50%
Target sequence (Q1HVG2 whole entry, looked up): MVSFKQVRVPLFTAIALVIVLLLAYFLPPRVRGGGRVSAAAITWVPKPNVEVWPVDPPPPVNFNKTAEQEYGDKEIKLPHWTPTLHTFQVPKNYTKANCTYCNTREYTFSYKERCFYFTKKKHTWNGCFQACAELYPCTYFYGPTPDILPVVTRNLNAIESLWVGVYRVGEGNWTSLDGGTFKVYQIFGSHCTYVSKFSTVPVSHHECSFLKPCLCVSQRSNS
Keap1-Nrf2 PPI: disrupts human Keap1 binding to Nrf2 peptide. Q14145. Keap1 Kelch-Nrf2 peptide fluorescence polarization, 1536-well. inhibition, % at 9.4 µM. hit rate 0.15% among 340,000; in the data active = inhibition above about 12%; inconclusive = no clear call, values can overlap the other calls; inactive = below about 7.3%;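 note: human Keap1 Kelch domain with fluorescein labeled Nrf2 9mer peptide probe; higher means more block of Keap1 binding to Nrf2 peptide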
T cell HTS: modulates CD8 T cell binding to vesicles; hit rate 0.068% among 330,000; 2C CD8+ T cell-vesicle binding, flow cytometry; hits give low values; response (vesicle binding), % at 7 µM;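 active = response, share of CD8 T cells binding vesicles, and their 90th percentile fluorescence all below set limits, cut at about 80% in these data, passing the limit was not always enough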;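 note: values below 100% mean blocked vesicle binding to the CD8+ T cells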
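Material: murine 2C transgenic CD8+ T lymphocytes / Also added: QL9-peptide-loaded Drosophila micro-vesicles bearing Ld, ICAM-1 and B7-1 / Schedule: binding step 1.5 h, 37 °C, antibody labelling 20 min, ice / Signal: flow cytometry, PE anti-B7-1 (FL2) versus Alexa647 anti-CD8 (FL8), PFA-fixed / Evaluation: percent CD8+ FL2 mean versus row control / Benchmarks: naked versus QL9-loaded vesicles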
MEX-5 binding: C. elegans MEX-5 TCR-2 RNA binding activity; hit rate 0.38% among 300,000; activity score (negative = inhibition of binding), % at 10 µM; MEX-5/FITC-TCR2 RNA binding, fluorescence polarization; hits give low values; Q9XUB2;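 active = inhibition past about -25% in most replicates, and total fluorescence under double the plate's negative control median, limit read from the data; inconclusive = replicates evenly split on the limit, or fluorescence at least double controls; inactive = too little inhibition in most replicates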
Target sequence (Q9XUB2 whole entry, looked up): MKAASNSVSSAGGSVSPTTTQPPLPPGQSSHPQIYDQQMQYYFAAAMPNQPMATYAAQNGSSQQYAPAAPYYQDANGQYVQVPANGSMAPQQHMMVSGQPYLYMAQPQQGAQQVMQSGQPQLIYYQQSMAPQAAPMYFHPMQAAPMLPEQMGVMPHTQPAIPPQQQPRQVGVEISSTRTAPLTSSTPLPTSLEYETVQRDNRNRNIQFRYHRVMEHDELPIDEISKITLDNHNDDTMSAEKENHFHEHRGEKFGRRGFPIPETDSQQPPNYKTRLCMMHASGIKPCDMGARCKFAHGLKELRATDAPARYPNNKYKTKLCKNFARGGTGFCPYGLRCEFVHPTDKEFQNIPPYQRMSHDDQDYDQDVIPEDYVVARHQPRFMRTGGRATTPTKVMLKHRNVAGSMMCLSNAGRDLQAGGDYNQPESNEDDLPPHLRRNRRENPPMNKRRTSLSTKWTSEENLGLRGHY
C-LANA FP: blocks KSHV LANA C-terminal domain binding to DNA; MBP-C-LANA/FAM-LBS DNA binding, fluorescence polarization; inhibition, % at 9 µM; hit rate 0.078% among 340,000; AID 504423;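 active = highest replicate inhibition at or above 60% at 9 µM, even if other replicates fall short; inactive = all replicates below 60% inhibition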
GRK2 aptamer HTS: blocks RNA aptamer binding to human GRK2; bead flow cytometry, FAM-aptamer displacement from GRK2; inhibition of aptamer binding, % at 10 µM; hit rate 0.59% among 330,000; AID 488847;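 active = inhibition of aptamer binding above 40%, roughly 3 SD of noise, on plates passing a quality check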;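 note: median bead fluorescence of bound FAM aptamer so fluorescent compounds give negative values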
Each line names hits and unclear results; the compound was inactive in the other large screens.

COc1ccc(C2C(C(=O)c3ccco3)=C(O)C(=O)N2CCN2CCOCC2)c(OC)c1 (stereo unspecified)	none (no result: EBV gp42 block)
OCCNc1nc(Nc2ccc(Br)cc2)nc2ccccc12	EBV gp42 block 56 (no result: Keap1-Nrf2 PPI, C-LANA FP)
O=C(NCCCCc1ccccc1)C1CCCC1	C-LANA FP 101.0 (no result: EBV gp42 block)
COc1ccccc1/C=N/NC(=O)C1=NNC(c2ccccc2)(c2ccccc2)C1	none (no result: Keap1-Nrf2 PPI, C-LANA FP)
N#Cc1c(-c2ccccc2)c(-c2ccccc2)nn(CC(=O)NNC(=O)Nc2ccc(Cl)cc2)c1=O	none
COc1ccc2c(c1)c1nc3ccccc3nc1n2CCCN1C(=O)c2ccccc2C1=O	MEX-5 binding -42
CCOc1cc2c(cc1/C=C(/C#N)c1ccc(C(=O)O)cc1)OCO2	MEX-5 binding -31.9
O=C(CCc1ccco1)CCc1ccco1	none (no result: EBV gp42 block, T cell HTS, MEX-5 binding, GRK2 aptamer HTS)
Nc1ccc2c(c1Cl)C(=O)c1ccc(N)c(Cl)c1C2=O	EBV gp42 block 76 (no result: T cell HTS, GRK2 aptamer HTS)
Cc1cc(NC(=O)c2ccco2)ncc1NC(=O)CCc1ccccc1	none
O=C(/C=C/c1ccc(O)c(O)c1)O[C@H](Cc1ccc(O)c(O)c1)C(=O)O	MEX-5 binding -98 (no result: Keap1-Nrf2 PPI, T cell HTS, C-LANA FP, GRK2 aptamer HTS)
O=C(C1=C(O)C(=O)N(CCc2ccccc2)C1c1ccncc1)c1cc2ccccc2o1 (stereo unspecified)	none
COc1ccc(N/C=C\C(=O)c2ccc(C)cc2)cc1OC	MEX-5 binding -47.8
CC(C)Nc1nc(Cl)nc(N(C#N)CN2C(=O)c3ccccc3S2(=O)=O)n1	EBV gp42 block 52
Nc1c(C(=O)O)ccc2c1C(=O)c1ccccc1C2=O	none
CCC(Oc1ccccc1)C(=O)Nc1cc(C)on1 (stereo unspecified)	none
O=C(c1ccco1)[C@@H]1[C@@H]2C(=O)N(c3ccccc3)C(=O)[C@@H]2C2c3ccccc3C=CN21 (stereo partly specified)	MEX-5 binding -29.6 (no result: EBV gp42 block)
O=c1oc2ccc(Cl)cc2nc1/C=C(\O)c1cccs1	MEX-5 binding -67
C[C@H](NS(=O)(=O)c1ccc2c(c1)OCCCO2)C(=O)N1CCN(c2ccc(F)cc2)CC1	none (no result: EBV gp42 block, MEX-5 binding)
CC(C)(C)c1cc[n+](-c2nc([O-])sc2C=O)cc1	none
CCC(=O)Nc1cc(C)c(NC(=O)CCc2ccccc2)cn1	MEX-5 binding -25.9
Cn1nc(-c2ccc(Cl)cc2)nc2c(=O)n(C)c(=O)nc1-2	EBV gp42 block 54, MEX-5 binding -41 (no result: Keap1-Nrf2 PPI, C-LANA FP)
O=C(O)c1cccc2cccc(-c3c4ccc(=O)c(O)c-4oc4c(O)c(O)ccc34)c12	C-LANA FP 87 (no result: EBV gp42 block, T cell HTS, MEX-5 binding, GRK2 aptamer HTS)
N#CC(C(=O)NC1CCCCC1)c1nc2ccccc2nc1N1CCN(c2ccccc2F)CC1 (stereo unspecified)	none (no result: MEX-5 binding)
CC1=C(C(=O)O)N2C(=O)[C@@H](NC(=O)[C@H](N)c3ccccc3)[C@H]2SC1	none (no result: Keap1-Nrf2 PPI, T cell HTS, MEX-5 binding, C-LANA FP, GRK2 aptamer HTS)
CSc1nc(C)cc(OCC(=O)n2nc(C)cc2C)n1	none
Cc1ccsc1CN(C)CC(=O)Nc1ccc([N+](=O)[O-])cc1Cl	none (no result: EBV gp42 block)
O=C1N=C(N2CCCCC2)S/C1=C/C1=Cc2ccccc2OC1	MEX-5 binding -43.1
CC(=O)n1nc2nc(C)cc(C)c2c1N	none
CCS(=O)(=O)c1ccc2oc(=O)c(/C=C(\O)c3ccc(Cl)cc3)nc2c1	none
COc1ccc2cc3c(N)nn(C(=O)c4ccccc4[N+](=O)[O-])c3nc2c1	none
COC(=O)CCCC1=CC2=CC(=O)C(C)(O)C(=O)C2=CO1 (stereo unspecified)	MEX-5 binding -38.7 (no result: EBV gp42 block, Keap1-Nrf2 PPI, T cell HTS, C-LANA FP, GRK2 aptamer HTS)
COc1ccc(NC(=S)Nc2ccccc2)cn1	none
CSC(=NS(=O)(=O)c1ccc(N)cc1)NS(=O)(=O)c1cccs1	C-LANA FP 68.5 (no result: EBV gp42 block, T cell HTS, MEX-5 binding, GRK2 aptamer HTS)
COc1ccc(CCN(Cc2nc3ccccc3c(=O)[nH]2)C(=O)c2ccco2)cc1OC	EBV gp42 block 98
COC(=O)c1cc2c(C)c(C)c3ccccn3c-2c1C(=O)OC	EBV gp42 block 50.5, MEX-5 binding inconclusive
O=C(Nc1ccncc1)Nc1ccc(F)cc1F	EBV gp42 block 73
O=C1/C(=C/c2cccnc2)SC(=S)N1Cc1ccco1	none (no result: EBV gp42 block, T cell HTS, MEX-5 binding, GRK2 aptamer HTS)
Cc1ccc(SCc2noc(C(=O)NCC3CCCO3)c2C(=O)O)cc1C (stereo unspecified)	none (no result: T cell HTS, GRK2 aptamer HTS)
CCOC(=O)Cc1csc(NC(=O)c2sc3nc4cc(C)ccc4cc3c2N)n1	Keap1-Nrf2 PPI inconclusive, MEX-5 binding -49.9
NC(=O)C1CCN(c2nc(-c3cccnc3)cs2)CC1	Keap1-Nrf2 PPI 13 (no result: EBV gp42 block, MEX-5 binding)
Cc1ccc(C(=O)Nn2c(O)c(C=C3N=c4ccccc4=N3)sc2=S)cc1	EBV gp42 block 61
Cn1c(-c2c(N)n(-c3ccccc3)c3nc4ccccc4nc23)nc2ccccc21	none
COc1cc(/C=N/NC(=O)c2cc(O)cc(O)c2)ccc1OC(=O)c1ccccc1	GRK2 aptamer HTS 44.0 (no result: EBV gp42 block)
COc1cc(/C=C/C(=O)O)ccc1OS(=O)(=O)c1cc(Br)ccc1C	none (no result: EBV gp42 block, MEX-5 binding)
FC(F)(F)c1cccc(Cc2noc(CN3C[C@@H]4CCC[C@H]3C4)n2)c1	none
O=C(O)CCN1C(=O)/C(=C2\C(=O)N(Cc3ccc(F)cc3)c3ccccc32)SC1=S	none (no result: EBV gp42 block)
CCNc1c2c3c(cccc3n(C)c1=O)C(=O)c1ccccc1-2	MEX-5 binding inconclusive (no result: Keap1-Nrf2 PPI, C-LANA FP)
CCOC(=O)c1ccc(CC(=O)c2oc3cc(O)ccc3c2C)o1	none
N#Cc1c(-c2ccc(Cl)cc2)c2c([nH]c1=O)-c1ccccc1OC2	MEX-5 binding -28.4
O=C(c1cc(-c2ccco2)nc2ccccc12)N1CCN(Cc2ccccc2)CC1	none (no result: EBV gp42 block, MEX-5 binding)
COc1cc2c(cc1OC)-c1cc3ccc4c(c3c[n+]1CC2)OCO4	EBV gp42 block 126, MEX-5 binding inconclusive
O=C(C1CCCCC1)N1CCN(C(=O)C2CCCCC2)CC1	none
COc1ccc(NC(=O)c2ccc3ncsc3c2)c2ccccc12	none (no result: EBV gp42 block)
Cc1ccc(N2C(=O)[C@@H]3[C@H](C2=O)C2c4ccccc4C=CN2[C@@H]3C(=O)c2ccco2)c(C)c1 (stereo partly specified)	none (no result: EBV gp42 block)
Nc1cc(C(=O)O)c(N)c2c1C(=O)c1ccccc1C2=O	EBV gp42 block 119, Keap1-Nrf2 PPI inconclusive, MEX-5 binding -101
CC1(OC(=O)c2cccs2)C(=O)C=C2C=C(C3CC3)OC=C2C1=O (stereo unspecified)	none (no result: EBV gp42 block)
CCOC(=O)N1CCN(C(=O)c2ccc(CS(=O)Cc3ccccc3Cl)o2)CC1 (stereo unspecified)	none (no result: EBV gp42 block)
O=C(NCCCn1ccnc1)/C(=C\c1cccnc1)NC(=O)c1cccc(Br)c1	GRK2 aptamer HTS 66
O=C(c1ccccc1F)N1CCc2ccccc21	T cell HTS 0.0 (no result: EBV gp42 block)
CN1CCN(c2nc(-c3cc4ccccc4o3)cs2)CC1	none
O=C(COc1ccc2ccccc2c1)NNC(=O)[C@@H]1CCCC[C@@H]1C(=O)O	none
